Columns and labels:
Cavia porcellus = organism: Cavia porcellus; experiment: Ability to inhibit the electrically evoked contraction of the guinea pig ileum; assay type: functional, organism-based
In short: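 Longitudinal muscle-myenteric plexus strips from male Hartley guinea pigs (250-500 g) in 37 °C oxygenated Krebs, 1 g tension, transmural stimulation 0.1 Hz, 0.4-ms supramaximal pulses. At least four tissues; IC50 by Hill equation fit.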

Mu-type opioid receptor = Mu-type opioid receptor (Cavia porcellus, UniProt P97266); experiment: Inhibition of [3H]DAMGO binding to Opioid receptor mu 1 of guinea pig brain membrane homogenates
[1] = target: Kappa-type opioid receptor (Cavia porcellus, UniProt P41144); experiment: Inhibition of [3H]U-69593 binding to Opioid receptor kappa 1 of plasma membrane homogenates of guinea pig brain; assay type: cell-free
[2] = test system: Kappa opioid receptor (Cavia porcellus); experiment: Central (GPB) and Peripheral (GPI) Nervous Systems Selectivity at kappa Opioid Receptor
[3] = Relative binding to mu and kappa opioid receptors (ratio of IC50)
[4] = Relative binding to delta and kappa opioid receptors (ratio of IC50)

Sequence of Mu-type opioid receptor (P97266 whole entry): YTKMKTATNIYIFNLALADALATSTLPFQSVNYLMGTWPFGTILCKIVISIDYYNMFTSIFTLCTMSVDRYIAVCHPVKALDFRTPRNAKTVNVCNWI
Sequence of Kappa-type opioid receptor (P41144 whole entry): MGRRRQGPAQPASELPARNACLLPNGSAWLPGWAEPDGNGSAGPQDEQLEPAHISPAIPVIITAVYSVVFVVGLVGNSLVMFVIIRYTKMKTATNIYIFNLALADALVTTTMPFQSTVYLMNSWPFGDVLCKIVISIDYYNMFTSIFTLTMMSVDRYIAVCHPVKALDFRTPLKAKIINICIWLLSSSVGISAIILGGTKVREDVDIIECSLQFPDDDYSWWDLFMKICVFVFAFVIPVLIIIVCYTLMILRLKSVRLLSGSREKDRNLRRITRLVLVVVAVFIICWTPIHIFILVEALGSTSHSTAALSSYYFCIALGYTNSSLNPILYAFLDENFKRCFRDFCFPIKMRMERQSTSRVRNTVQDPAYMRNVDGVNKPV

Row | Compound | IC50 (Cavia porcellus) [nM] | IC50 (Mu-type opioid receptor) [nM] | IC50 [1] [nM] | further results
1 | CC[C@H](C)[C@H](NC(=O)[C@H](CCCCN)NC(=O)[C@H](CCCN=C(N)N)NC(=O)[C@H](CC(C)C)NC(=O)[C@H](Cc1ccccc1)NC(=O)[C@@H](CC(=O)O)NC(=O)CNC(=O)[C@@H](N)Cc1ccc(O)cc1)C(=O)N[C@@H](CCCN=C(N)N)C(=O)N1CCC[C@H]1C(=O)N[C@@H](CCCCN)C(N)=O | 4900 |  |  | 
2 | CC[C@H](C)[C@H](NC(=O)[C@H](CCCNC(=N)N)NC(=O)[C@H](CCCNC(=N)N)NC(=O)[C@H](CCCCN)NC(=O)[C@H](Cc1ccccc1)NC(=O)CNC(=O)CNC(=O)[C@@H](N)Cc1ccc(O)cc1)C(=O)N[C@H](CC(=O)O)C(=O)N1CCC[C@H]1C(=O)N[C@@H](CCCCN)C(N)=O |  | 555 | 17.5 | 
3 | CC[C@H](C)[C@H](NC(=O)[C@H](CCCNC(=N)N)NC(=O)[C@@H]1CCCCNC(=O)C[C@@H](NC(=O)[C@@H](N)Cc2ccc(O)cc2)C(=O)NCC(=O)N[C@@H](Cc2ccccc2)C(=O)N[C@@H](CC(C)C)C(=O)N1)C(=O)N[C@@H](CCCNC(=N)N)C(=O)N1CCC[C@H]1C(=O)N[C@@H](CCCCN)C(N)=O |  | 2980 | 100 | 
4 | CC[C@H](C)[C@H](NC(=O)[C@H](CCCN=C(N)N)NC(=O)[C@@H]1CCCCNC(=O)C[C@H](NC(=O)[C@@H](N)Cc2ccc(O)cc2)C(=O)NCC(=O)N[C@H](Cc2ccccc2)C(=O)N[C@@H](CC(C)C)C(=O)N1)C(=O)N[C@@H](CCCN=C(N)N)C(=O)N1CCC[C@@H]1C(=O)N[C@H](CCCCN)C(N)=O |  |  |  | Ratio [2]: 5.6 Ratio; Selectivity [3]: 0.03 Ratio; Selectivity [4]: 0.11 Ratio
5 | CC[C@H](C)[C@H](NC(=O)[C@H]1CCCCNC(=O)C[C@@H](NC(=O)CNC(=O)[C@@H](N)Cc2ccc(O)cc2)C(=O)N[C@H](Cc2ccccc2)C(=O)N[C@@H](CC(C)C)C(=O)N[C@H](CCCN=C(N)N)C(=O)N1)C(=O)N[C@@H](CCCN=C(N)N)C(=O)N1CCC[C@@H]1C(=O)N[C@H](CCCCN)C(N)=O | 1500 | 740 | 25 | 
6 | CC[C@H](C)[C@H](NC(=O)[C@H](CCCN=C(N)N)NC(=O)[C@H](CCCCN)NC(=O)[C@H](CC(C)C)NC(=O)[C@H](Cc1ccccc1)NC(=O)CNC(=O)[C@H](CC(=O)O)NC(=O)[C@@H](N)Cc1ccc(O)cc1)C(=O)N[C@@H](CCCN=C(N)N)C(=O)N1CCC[C@H]1C(=O)N[C@@H](CCCCN)C(N)=O | 14.2 |  |  | 
7 | CC[C@H](C)[C@H](NC(=O)[C@H](CCCCN)NC(=O)[C@H](CCCNC(=N)N)NC(=O)[C@H](CC(C)C)NC(=O)[C@H](Cc1ccccc1)NC(=O)[C@H](CC(=O)O)NC(=O)CNC(=O)[C@@H](N)Cc1ccc(O)cc1)C(=O)N[C@@H](CCCNC(=N)N)C(=O)N1CCC[C@H]1C(=O)N[C@@H](CCCCN)C(N)=O |  | 1320 | 190 | 
8 | CC[C@H](C)[C@H](NC(=O)[C@H](CCCN=C(N)N)NC(=O)[C@@H]1CCCCNC(=O)C[C@@H](NC(=O)[C@@H](N)Cc2ccc(O)cc2)C(=O)NCC(=O)N[C@@H](Cc2ccccc2)C(=O)N[C@@H](CC(C)C)C(=O)N1)C(=O)N[C@@H](CCCN=C(N)N)C(=O)N1CCC[C@H]1C(=O)N[C@@H](CCCCN)C(N)=O | 16000 |  |  | 
9 | CC[C@H](C)[C@H](NC(=O)[C@H](CCCCN)NC(=O)[C@H](CCCN=C(N)N)NC(=O)[C@H](CC(C)C)NC(=O)[C@H](Cc1ccccc1)NC(=O)[C@@H](CC(=O)O)NC(=O)CNC(=O)[C@@H](N)Cc1ccc(O)cc1)C(=O)N[C@@H](CCCN=C(N)N)C(=O)N1CCC[C@@H]1C(=O)N[C@H](CCCCN)C(N)=O |  |  |  | Ratio [2]: 110 Ratio; Selectivity [3]: 14 Ratio; Selectivity [4]: 19 Ratio
10 | CC[C@H](C)[C@H](NC(=O)[C@H]1CCCCNC(=O)C[C@H](NC(=O)CNC(=O)[C@@H](N)Cc2ccc(O)cc2)C(=O)N[C@H](Cc2ccccc2)C(=O)N[C@@H](CC(C)C)C(=O)N[C@H](CCCN=C(N)N)C(=O)N1)C(=O)N[C@@H](CCCN=C(N)N)C(=O)N1CCC[C@@H]1C(=O)N[C@H](CCCCN)C(N)=O | 600 | 310 | 4.9 | 
11 | CC[C@@H](C)[C@H]1NC(=O)[C@H](CCCN=C(N)N)NC(=O)[C@@H](CCCN=C(N)N)NC(=O)[C@H](NC(=O)[C@@H](Cc2ccccc2)NC(=O)CNC(=O)CNC(=O)[C@H](N)Cc2ccc(O)cc2)CCCCNC(=O)C[C@H](C(=O)N2CCC[C@H]2C(=O)N[C@H](CCCCN)C(N)=O)NC1=O | 9300 | 120 | 100 | 
12 | CC[C@H](C)[C@H](NC(=O)[C@H](CCCN=C(N)N)NC(=O)[C@@H]1CCCCNC(=O)C[C@@H](NC(=O)[C@@H](N)Cc2ccc(O)cc2)C(=O)NCC(=O)N[C@H](Cc2ccccc2)C(=O)N[C@@H](CC(C)C)C(=O)N1)C(=O)N[C@@H](CCCN=C(N)N)C(=O)N1CCC[C@@H]1C(=O)N[C@H](CCCCN)C(N)=O |  |  |  | Ratio [2]: 160 Ratio; Selectivity [3]: 29.8 Ratio; Selectivity [4]: 9.1 Ratio
13 | CC[C@H](C)[C@H](NC(=O)[C@H](CCCNC(=N)N)NC(=O)[C@@H]1CCCCNC(=O)C[C@H](NC(=O)[C@@H](N)Cc2ccc(O)cc2)C(=O)NCC(=O)N[C@@H](Cc2ccccc2)C(=O)N[C@@H](CC(C)C)C(=O)N1)C(=O)N[C@@H](CCCNC(=N)N)C(=O)N1CCC[C@H]1C(=O)N[C@@H](CCCCN)C(N)=O |  | 3.4 | 110 | 
14 | CC[C@H](C)[C@H](NC(=O)[C@H](CCCCN)NC(=O)[C@H](CCCNC(=N)N)NC(=O)[C@H](CC(C)C)NC(=O)[C@H](Cc1ccccc1)NC(=O)[C@@H](CC(=O)O)NC(=O)CNC(=O)[C@@H](N)Cc1ccc(O)cc1)C(=O)N[C@@H](CCCNC(=N)N)C(=O)N1CCC[C@H]1C(=O)N[C@@H](CCCCN)C(N)=O |  | 660 | 47 | 
15 | CC[C@H](C)[C@H](NC(=O)[C@H](CCCN=C(N)N)NC(=O)[C@H](CCCN=C(N)N)NC(=O)[C@H](CCCCN)NC(=O)[C@H](Cc1ccccc1)NC(=O)CNC(=O)CNC(=O)[C@@H](N)Cc1ccc(O)cc1)C(=O)N[C@H](CC(=O)O)C(=O)N1CCC[C@H]1C(=O)N[C@@H](CCCCN)C(N)=O | 4160 |  |  | 
16 | CC[C@H](C)[C@H](NC(=O)[C@H](CCCN=C(N)N)NC(=O)[C@H](CCCN=C(N)N)NC(=O)[C@H](CCCCN)NC(=O)[C@H](Cc1ccccc1)NC(=O)CNC(=O)CNC(=O)[C@@H](N)Cc1ccc(O)cc1)C(=O)N[C@@H](CC(=O)O)C(=O)N1CCC[C@H]1C(=O)N[C@@H](CCCCN)C(N)=O |  | 400 | 35 | 
17 | CC[C@H](C)[C@H](NC(=O)[C@H](CCCNC(=N)N)NC(=O)[C@H](CCCCN)NC(=O)[C@H](CC(C)C)NC(=O)[C@H](Cc1ccccc1)NC(=O)CNC(=O)[C@H](CC(=O)O)NC(=O)[C@@H](N)Cc1ccc(O)cc1)C(=O)N[C@@H](CCCNC(=N)N)C(=O)N1CCC[C@H]1C(=O)N[C@@H](CCCCN)C(N)=O |  | 0.08 | 1.5 | 
18 | CC[C@H](C)[C@H](NC(=O)[C@H](CCCCN)NC(=O)[C@H](CCCN=C(N)N)NC(=O)[C@H](CC(C)C)NC(=O)[C@H](Cc1ccccc1)NC(=O)[C@H](CC(=O)O)NC(=O)CNC(=O)[C@@H](N)Cc1ccc(O)cc1)C(=O)N[C@@H](CCCN=C(N)N)C(=O)N1CCC[C@H]1C(=O)N[C@@H](CCCCN)C(N)=O | 13300 |  |  | 
19 | CC[C@H](C)[C@H](NC(=O)[C@H](CCCCN)NC(=O)[C@H](CCCN=C(N)N)NC(=O)[C@H](CC(C)C)NC(=O)[C@H](Cc1ccccc1)NC(=O)[C@H](CC(=O)O)NC(=O)CNC(=O)[C@@H](N)Cc1ccc(O)cc1)C(=O)N[C@@H](CCCN=C(N)N)C(=O)N1CCC[C@@H]1C(=O)N[C@H](CCCCN)C(N)=O |  |  |  | Ratio [2]: 72 Ratio; Selectivity [3]: 7 Ratio; Selectivity [4]: 9.5 Ratio
20 | CC[C@@H](C)[C@H]1NC(=O)[C@H](CCCNC(=N)N)NC(=O)[C@@H](CCCNC(=N)N)NC(=O)[C@H](NC(=O)[C@@H](Cc2ccccc2)NC(=O)CNC(=O)CNC(=O)[C@H](N)Cc2ccc(O)cc2)CCCCNC(=O)C[C@@H](C(=O)N2CCC[C@H]2C(=O)N[C@H](CCCCN)C(N)=O)NC1=O | 2500 | 12 | 6.6 | 
21 | CC[C@H](C)[C@H](NC(=O)[C@H](CCCN=C(N)N)NC(=O)[C@@H]1CCCCNC(=O)C[C@H](NC(=O)[C@@H](N)Cc2ccc(O)cc2)C(=O)NCC(=O)N[C@@H](Cc2ccccc2)C(=O)N[C@@H](CC(C)C)C(=O)N1)C(=O)N[C@@H](CCCN=C(N)N)C(=O)N1CCC[C@H]1C(=O)N[C@@H](CCCCN)C(N)=O | 610 |  |  | 
